# Data reported in ChEMBL document CHEMBL4138271, “Crystal Structures and Human Leukemia Cell Apoptosis Inducible Activities of Parthenolide Analogues Isolated from Piptocoma rufescens” (J Nat Prod, 2018).
# Active and inactive are the calls of the source. No cut-off for these calls is given here.
# Assays:
# [1] = tested on: EOL1; test: Induction of apoptosis in human EOL-1 cells assessed as early apoptotic cells at 0.56 uM after 24 hrs by Annexin-V FITC/7-AAD staining based flow cytometric method (reference value: 1.94%); type: functional
# [2] = tested on: MOLM-13; test: Induction of apoptosis in human MOLM13 cells assessed as live cells at 2.8 uM after 24 hrs by Annexin-V FITC/7-AAD staining based flow cytometric method (reference value: 86.8%); type: functional
# [3] = target: Transcription factor p65 (Homo sapiens) (UniProt Q04206); test: Inhibition of NFkappaB p65 in human EOL-1 cells at 10 uM after 72 hrs by immunoblotting method; type: cell-based
# Summary of the method: (§1)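 MOLM-13 or EOL-1 cells treated 72 h at 10 μM. Cells washed in ice-cold PBS and lysed in hypertonic NP-40 buffer (10 mM HEPES pH 7.5, 0.5 M NaCl) with protease/phosphatase inhibitors. Protein measured by BCA; SDS-PAGE onto PVDF. Probed 12 h with rabbit monoclonal NF-κB-p65 antibody, goat β-actin as loading control, then chemiluminescence. Blots representative of three independent experiments.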
# [4] = tested on: EOL1; test: Induction of apoptosis in human EOL-1 cells assessed as early apoptotic cells at 2.8 uM after 24 hrs by Annexin-V FITC/7-AAD staining based flow cytometric method (reference value: 1.94%); type: functional
# [5] = tested on: MOLM-13; test: Induction of apoptosis in human MOLM13 cells assessed as late apoptotic cells at 0.56 uM after 24 hrs by Annexin-V FITC/7-AAD staining based flow cytometric method (reference value: 1.43%); type: functional
# [6] = tested on: MOLM-13; test: Induction of apoptosis in human MOLM13 cells assessed as late apoptotic cells at 2.8 uM after 24 hrs by Annexin-V FITC/7-AAD staining based flow cytometric method (reference value: 1.43%); type: functional
# [7] = tested on: MOLM-13; test: Induction of apoptosis in human MOLM13 cells assessed as necrotic cells at 2.8 uM after 24 hrs by Annexin-V FITC/7-AAD staining based flow cytometric method (reference value: 0%); type: functional
# [8] = tested on: EOL1; test: Synergistic antileukemic activity against human EOL-1 cells assessed as concentration required for <= 75% cell survival after 72 hrs in presence of midostaurin by CellTiter 96 AQueous One solution cell proliferation assay; type: functional
# [9] = tested on: EOL1; test: Induction of apoptosis in human EOL-1 cells assessed as necrotic cells at 0.56 uM after 24 hrs by Annexin-V FITC/7-AAD staining based flow cytometric method (reference value: 0.032%); type: functional
# [10] = tested on: EOL1; test: Induction of apoptosis in human EOL-1 cells assessed as early apoptotic cells at 1.1 uM after 24 hrs by Annexin-V FITC/7-AAD staining based flow cytometric method (reference value: 1.94%); type: functional
# [11] = tested on: MOLM-13; test: Induction of apoptosis in human MOLM13 cells assessed as early apoptotic cells at 0.56 uM after 24 hrs by Annexin-V FITC/7-AAD staining based flow cytometric method (reference value: 11.8%); type: functional
# [12] = tested on: MOLM-13; test: Induction of apoptosis in human MOLM13 cells assessed as late apoptotic cells at 1.1 uM after 24 hrs by Annexin-V FITC/7-AAD staining based flow cytometric method (reference value: 1.43%); type: functional
# [13] = tested on: EOL1; test: Induction of apoptosis in human EOL-1 cells assessed as late apoptotic cells at 2.8 uM after 24 hrs by Annexin-V FITC/7-AAD staining based flow cytometric method (reference value: 0.535%); type: functional
# [14] = tested on: EOL1; test: Induction of apoptosis in human EOL-1 cells assessed as live cells at 2.8 uM after 24 hrs by Annexin-V FITC/7-AAD staining based flow cytometric method (reference value: 97.5%); type: functional
# [15] = tested on: EOL1; test: Induction of apoptosis in human EOL-1 cells assessed as necrotic cells at 1.1 uM after 24 hrs by Annexin-V FITC/7-AAD staining based flow cytometric method (reference value: 0.032%); type: functional
# [16] = tested on: MOLM-13; test: Cytotoxicity against human MOLM13 cells after 72 hrs by MTS assay; type: functional, cell-based; conditions: MOLM-13, 72 h
# [17] = tested on: EOL1; test: Induction of apoptosis in human EOL-1 cells assessed as necrotic cells at 2.8 uM after 24 hrs by Annexin-V FITC/7-AAD staining based flow cytometric method (reference value: 0.032%); type: functional
# [18] = tested on: MOLM-13; test: Induction of apoptosis in human MOLM13 cells assessed as necrotic cells at 0.56 uM after 24 hrs by Annexin-V FITC/7-AAD staining based flow cytometric method (reference value: 0%); type: functional
# [19] = tested on: EOL1; test: Induction of apoptosis in human EOL-1 cells assessed as caspase-3 activation at 10 uM after 72 hrs by immunoblotting analysis; type: functional, cell-based
# Summary of the method: (§2)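 EOL-1 cells (RPMI 1640, 10% FBS, 37 °C, 5% CO2) exposed 72 h; compounds at 10 μM, PKC412 at 10 nM. Harvested, PBS-washed, lysed in hypertonic NP-40 buffer with protease/phosphatase inhibitors; SDS-PAGE, PVDF transfer, rabbit monoclonal cleaved caspase-3 (Asp175) antibody 12 h, secondary 1 h, chemiluminescent detection; β-actin loading control. Representative blots of three independent experiments.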
# [20] = target: Transcription factor p65 (Homo sapiens) (UniProt Q04206); test: Inhibition of NFkappaB p65 in human MOLM13 cells at 10 uM after 72 hrs by immunoblotting method; type: cell-based; summary of the method: as §1
# [21] = tested on: MOLM-13; test: Induction of apoptosis in human MOLM13 cells assessed as caspase-3 activation at 10 uM after 72 hrs by immunoblotting analysis; type: functional, cell-based
# Summary of the method: (§3)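 MOLM-13 cells treated 72 h with test compounds at 10 μM or PKC412 at 10 nM. Cells washed in ice-cold PBS, lysed at 10^8 cells/mL in NP-40 hypertonic buffer (pH 7.5) with protease/phosphatase inhibitors, then run on SDS-PAGE and PVDF. Blots probed 12 h with rabbit monoclonal cleaved caspase-3 (Asp175), β-actin as loading control. Representative of three independent experiments.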
# [22] = tested on: EOL1; test: Induction of apoptosis in human EOL-1 cells assessed as live cells at 0.56 uM after 24 hrs by Annexin-V FITC/7-AAD staining based flow cytometric method (reference value: 97.5%); type: functional
# [23] = tested on: MOLM-13; test: Synergistic antileukemic activity against human MOLM13 cells assessed as concentration required for <= 75% cell survival after 72 hrs in presence of midostaurin by CellTiter 96 AQueous One solution cell proliferation assay; type: functional
# [24] = tested on: HT-29; test: Cytotoxicity against human HT-29 cells after 72 hrs by MTS assay; type: functional, cell-based; conditions: HT-29, 72 h
# [25] = tested on: EOL1; test: Induction of apoptosis in human EOL-1 cells assessed as live cells at 1.1 uM after 24 hrs by Annexin-V FITC/7-AAD staining based flow cytometric method (reference value: 97.5%); type: functional
# [26] = tested on: MOLM-13; test: Induction of apoptosis in human MOLM13 cells assessed as early apoptotic cells at 1.1 uM after 24 hrs by Annexin-V FITC/7-AAD staining based flow cytometric method (reference value: 11.8%); type: functional
# [27] = tested on: MOLM-13; test: Induction of apoptosis in human MOLM13 cells assessed as early apoptotic cells at 2.8 uM after 24 hrs by Annexin-V FITC/7-AAD staining based flow cytometric method (reference value: 11.8%); type: functional
# [28] = tested on: MOLM-13; test: Induction of apoptosis in human MOLM13 cells assessed as necrotic cells at 1.1 uM after 24 hrs by Annexin-V FITC/7-AAD staining based flow cytometric method (reference value: 0%); type: functional
# [29] = tested on: EOL1; test: Induction of apoptosis in human EOL-1 cells assessed as late apoptotic cells at 0.56 uM after 24 hrs by Annexin-V FITC/7-AAD staining based flow cytometric method (reference value: 0.535%); type: functional
# [30] = tested on: EOL1; test: Cytotoxicity against human EOL-1 cells after 72 hrs by MTS assay; type: functional, cell-based; conditions: EOL1, 72 h
# [31] = tested on: MOLM-13; test: Induction of apoptosis in human MOLM13 cells assessed as live cells at 0.56 uM after 24 hrs by Annexin-V FITC/7-AAD staining based flow cytometric method (reference value: 86.8%); type: functional
# [32] = tested on: EOL1; test: Induction of apoptosis in human EOL-1 cells assessed as late apoptotic cells at 1.1 uM after 24 hrs by Annexin-V FITC/7-AAD staining based flow cytometric method (reference value: 0.535%); type: functional
# [33] = tested on: MOLM-13; test: Induction of apoptosis in human MOLM13 cells assessed as live cells at 1.1 uM after 24 hrs by Annexin-V FITC/7-AAD staining based flow cytometric method (reference value: 86.8%); type: functional
# [34] = tested on: EOL1; test: Induction of apoptosis in human EOL-1 cells assessed as caspase-3 activation at 10 nM after 72 hrs by immunoblotting analysis; type: functional, cell-based; summary of the method: as §2
# [35] = tested on: MOLM-13; test: Induction of apoptosis in human MOLM13 cells assessed as caspase-3 activation at 10 nM after 72 hrs by immunoblotting analysis; type: functional, cell-based; summary of the method: as §3
# Sequence of Transcription factor p65 (Homo sapiens) (Q04206 whole entry): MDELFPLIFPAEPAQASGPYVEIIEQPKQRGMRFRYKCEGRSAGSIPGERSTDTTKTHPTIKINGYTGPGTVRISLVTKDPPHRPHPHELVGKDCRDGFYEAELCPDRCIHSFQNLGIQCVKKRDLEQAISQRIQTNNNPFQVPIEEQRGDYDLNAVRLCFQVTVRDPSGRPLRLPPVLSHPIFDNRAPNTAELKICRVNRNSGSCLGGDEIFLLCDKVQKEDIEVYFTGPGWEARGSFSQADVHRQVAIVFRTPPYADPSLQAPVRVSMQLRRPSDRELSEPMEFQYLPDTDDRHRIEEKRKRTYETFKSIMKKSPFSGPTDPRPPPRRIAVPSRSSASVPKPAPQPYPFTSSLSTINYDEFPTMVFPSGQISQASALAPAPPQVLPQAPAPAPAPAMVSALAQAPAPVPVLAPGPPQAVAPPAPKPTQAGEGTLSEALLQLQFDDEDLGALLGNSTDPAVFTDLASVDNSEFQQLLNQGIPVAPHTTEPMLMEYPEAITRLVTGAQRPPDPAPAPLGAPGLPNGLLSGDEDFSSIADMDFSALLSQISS
structure (smiles),measurement,setting,value
C=C(C)C(=O)O[C@H]1C[C@@]2(C)OC(=CC2=O)/C(CO)=C\[C@H]2OC(=O)C(=C)[C@H]12 [GOIAZENSOLIDE],Activity,[1],1.84%
same,Activity,[2],0.135%
same,inhibition,[3],Active
same,Activity,[4],0%
same,Activity,[5],3.18%
same,Activity,[6],97.7%
same,Activity,[7],1.96%
same,Activity,[8],0.56 µM
same,Activity,[9],0.306%
same,Activity,[10],0.281%
same,Activity,[11],14.7%
same,Activity,[12],94.6%
same,Activity,[13],99.8%
same,Activity,[14],0.01%
same,Activity,[15],2.4%
same,IC50,[16],860 nM
same,Activity,[17],0.189%
same,Activity,[18],0.392%
same,Activity,[19],Active
same,inhibition,[20],Active
same,Activity,[21],Active
same,Activity,[22],91.7%
same,Activity,[23],0.42 µM
same,IC50,[24],560 nM
same,Activity,[25],3.99%
same,Activity,[26],0.958%
same,Activity,[27],0.203%
same,Activity,[28],1.86%
same,Activity,[29],6.18%
same,IC50,[30],1100 nM
same,Activity,[31],81.8%
same,Activity,[32],93.3%
same,Activity,[33],2.54%
CO[C@@H]1[C@H](N(C)C(=O)c2ccccc2)C[C@H]2O[C@]1(C)n1c3ccccc3c3c4c(c5c6ccccc6n2c5c31)C(=O)NC4,Activity,[34],Active
same,Activity,[35],Active
